Data reported in ChEMBL document CHEMBL1914449, “Lead optimization at C-2 and N-3 positions of thiazolidin-4-ones as HIV-1 non-nucleoside reverse transcriptase inhibitors” (Bioorg Med Chem, 2011).
Converted amounts (≈) assume the structure as drawn.

Tests used:
[1] = tested on: Human immunodeficiency virus 1; experiment: Antiviral activity against R5 tropic Human immunodeficiency virus 1 subtype B-ADA5 infected in human TZM-bl cells assessed as inhibition of virus-induced cytopathic effect after 2 days by luciferase assay; assay type: functional, organism-based; conditions: Human immunodeficiency virus 1, subtype B-ADA5, TZM-bl, 48 h
Procedure, shortened: (§1)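 TZM-bl cells were seeded at 1 × 10^4 per well and incubated overnight at 37 °C in 5% CO2. Medium was then replaced with HIV-1 stock for 2 h at 37 °C, and compound concentrations giving >50% viability were added. After two days, luciferase activity was read as RLU. EC50 is the mean of two independent assays, each in duplicate. Nevirapine served as positive control.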

[2] = Cytotoxicity in human TZM-bl cells assessed as cell viability after 48 hrs by MTT assay; assay type: cell-based
Procedure, shortened: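 TZM-bl (JC53BL-13) cells were seeded at 1 × 10^4 per well and incubated overnight at 37 °C in 5% CO2. Medium was replaced with a twofold dilution series of compound for 48 h, and viability was read by MTT absorbance. CC50 (50% cytotoxic concentration) is the mean of three independent assays, each in quadruplicate.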

[3] = Selectivity index, ratio of CC50 for human TZM-bl cells to EC50 for X4 tropic Human immunodeficiency virus 1 subtype B-3B; assay type: cell-based; conditions: read-out: Ratio CC50/EC50
Procedure, shortened: (§2)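 Selectivity index is CC50/EC50. […] EC50 came from the 2-day luciferase (RLU) readout in HIV-1-infected TZM-bl cells (mean of two assays).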

[4] = Selectivity index, ratio of CC50 for human TZM-bl cells to EC50 for R5 tropic Human immunodeficiency virus 1 subtype B-ADA5; assay type: toxicity, cell-based; conditions: read-out: Ratio CC50/EC50; procedure, shortened: as §2
[5] = molecular target: Human immunodeficiency virus type 1 reverse transcriptase (Human immunodeficiency virus 1) (UniProt Q72547); experiment: Inhibition of biotin-dNTP labeled HIV-1 reverse transcriptase using ABST as substrate at 100 ug/ml after 1 hr by ELISA
Procedure, shortened: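 ELISA-format RT assay. Template/primer, biotin- and DIG-labelled dNTPs and RT enzyme in lysis buffer were incubated 1 h at 37 °C. The product was captured on streptavidin, detected with anti-DIG-peroxidase and ABTS substrate, and absorbance read at 405 nm. Activity is reported as percent inhibition of RT.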

[6] = tested on: Human immunodeficiency virus 1; experiment: Antiviral activity against X4 tropic Human immunodeficiency virus 1 subtype B-3B infected in human TZM-bl cells assessed as inhibition of virus-induced cytopathic effect after 2 days by luciferase assay; assay type: functional, organism-based; conditions: 48 h; procedure, shortened: as §1
[7] = tested on: Human immunodeficiency virus 1; experiment: Antiviral activity against X4 tropic Human immunodeficiency virus 1 subtype D-UG070 infected in human TZM-bl cells assessed as inhibition of virus-induced cytopathic effect after 2 days by luciferase assay; assay type: functional, organism-based; conditions: Human immunodeficiency virus 1, subtype D-UG070, TZM-bl, 48 h; procedure, shortened: as §1
[8] = tested on: Human immunodeficiency virus 1; experiment: Antiviral activity against R5 tropic Human immunodeficiency virus 1 subtype C-VB59 infected in human TZM-bl cells assessed as inhibition of virus-induced cytopathic effect after 2 days by luciferase assay; assay type: functional, organism-based; conditions: Human immunodeficiency virus 1, subtype C-VB59, TZM-bl, 48 h; procedure, shortened: as §1
[9] = Selectivity index, ratio of CC50 for human TZM-bl cells to EC50 for X4 tropic Human immunodeficiency virus 1 subtype D-UG070; assay type: toxicity, cell-based; conditions: read-out: Ratio CC50/EC50; procedure, shortened: as §2
[10] = Selectivity index, ratio of CC50 for human TZM-bl cells to EC50 for R5 tropic Human immunodeficiency virus 1 subtype C-VB59; assay type: toxicity, cell-based; conditions: read-out: Ratio CC50/EC50; procedure, shortened: as §2

Row | SMILES | EC50 [1] | CC50 at 48 h [2] | selectivity ratio [3] | selectivity ratio [4] | inhibition [5] | EC50 [6] | EC50 [7] | EC50 [8] | selectivity ratio [9] | selectivity ratio [10]
1 | CC(C)(C)c1cc(N2C(=O)CSC2c2c(F)cccc2F)no1 (stereo not drawn) | 2.58 µg/mL (≈ 7.62 µM) | 45.9 µg/mL (≈ 136 µM) | 15.5 | 18 | 71.5% | 2.97 µg/mL (≈ 8.78 µM) |  |  |  | 
2 | CC(C)(C)c1cc(N2C(=O)CSC2c2c(F)cccc2Cl)no1 (stereo not drawn) | 3.07 µg/mL (≈ 8.65 µM) | 40.7 µg/mL (≈ 115 µM) | 20.8 | 13.2 | 51.1% | 1.95 µg/mL (≈ 5.5 µM) | 1.6 µg/mL (≈ 4.51 µM) | 2.5 µg/mL (≈ 7.05 µM) | 24.4 | 16.2
3 | Cc1nc(N2C(=O)CSC2c2c(Br)cncc2Br)ccc1Br (stereo not drawn) | 2.52 µg/mL (≈ 4.96 µM) | 26.9 µg/mL (≈ 52.9 µM) | 4.4 | 10.7 | 75.9% | 6.09 µg/mL (≈ 12 µM) |  |  |  | 
4 | Cc1cc(N2C(=O)CSC2c2c(F)cccc2Cl)no1 (stereo not drawn) | 1.06 µg/mL (≈ 3.39 µM) | 38.5 µg/mL (≈ 123 µM) | 57.4 | 36.3 | 95.5% | 0.67 µg/mL (≈ 2.14 µM) | 0.75 µg/mL (≈ 2.4 µM) | 0.68 µg/mL (≈ 2.17 µM) | 51.3 | 56.6
5 | Cc1cc(N2C(=O)CSC2c2c(Cl)cccc2Cl)nc(C)c1Br (stereo not drawn) | 0.85 µg/mL (≈ 1.97 µM) | 2.5 µg/mL (≈ 5.78 µM) | 2.4 | 2.9 | 60.7% | 1.04 µg/mL (≈ 2.41 µM) | 0.29 µg/mL (≈ 0.671 µM) | 0.35 µg/mL (≈ 0.81 µM) | 8.6 | 7.1
6 | Cc1cccc(N2C(=O)CSC2c2c(Cl)cncc2Cl)n1 (stereo not drawn) | 1.64 µg/mL (≈ 4.82 µM) | 45 µg/mL (≈ 132 µM) | 69.8 | 27.4 | 84.1% | 0.65 µg/mL (≈ 1.91 µM) | 3.1 µg/mL (≈ 9.11 µM) | 1.95 µg/mL (≈ 5.73 µM) | 14.5 | 23.1
7 | Cc1cc(N2C(=O)CSC2c2c(Br)cncc2Br)nc(C)c1Br (stereo not drawn) |  |  |  |  | 62% |  |  |  |  | 
8 | Cc1cc(C)nc(N2C(=O)CSC2c2c(Cl)cncc2Cl)c1 (stereo not drawn) | 0.31 µg/mL (≈ 0.875 µM) | 37.3 µg/mL (≈ 105 µM) | 46.6 | 120 | 85.3% | 0.8 µg/mL (≈ 2.26 µM) | 1.55 µg/mL (≈ 4.38 µM) | 1.1 µg/mL (≈ 3.11 µM) | 24.1 | 33.9
9 | CSc1nc(Cl)cc(N2C(=O)CSC2c2c(F)cccc2Cl)n1 (stereo not drawn) | 1.26 µg/mL (≈ 3.23 µM) | 27 µg/mL (≈ 69.2 µM) | 29 | 21.4 | 76.5% | 0.93 µg/mL (≈ 2.38 µM) | 1.8 µg/mL (≈ 4.61 µM) | 0.65 µg/mL (≈ 1.67 µM) | 15 | 41.5
10 | Cc1cc(N2C(=O)CSC2c2c(F)cccc2Cl)nc(C)c1Br (stereo not drawn) | 0.12 µg/mL (≈ 0.289 µM) | 40.2 µg/mL (≈ 96.7 µM) | 447 | 335 | 91.2% | 0.09 µg/mL (≈ 0.216 µM) | 0.1 µg/mL (≈ 0.241 µM) | 0.07 µg/mL (≈ 0.168 µM) | 402 | 574
11 | Cc1cc(C)nc(N2C(=O)CSC2c2c(Br)cncc2Br)c1 (stereo not drawn) | 1.21 µg/mL (≈ 2.73 µM) | 49.8 µg/mL (≈ 112 µM) | 35.3 | 41.1 | 62.8% | 1.41 µg/mL (≈ 3.18 µM) | 2.1 µg/mL (≈ 4.74 µM) | 1.59 µg/mL (≈ 3.59 µM) | 23.7 | 31.3
12 | Cc1cc(N2C(=O)CSC2c2c(F)cccc2F)no1 (stereo not drawn) | 1.34 µg/mL (≈ 4.52 µM) | 62.7 µg/mL (≈ 212 µM) | 62 | 46.8 | 98.1% | 1.01 µg/mL (≈ 3.41 µM) | 1.9 µg/mL (≈ 6.41 µM) | 1.45 µg/mL (≈ 4.89 µM) | 33 | 43.2
13 | Cc1nc(N2C(=O)CSC2c2c(Cl)cncc2Cl)ccc1Br (stereo not drawn) | 2.17 µg/mL (≈ 5.18 µM) | 66.7 µg/mL (≈ 159 µM) | 10.8 | 30.7 | 76.6% | 6.18 µg/mL (≈ 14.7 µM) | 8.45 µg/mL (≈ 20.2 µM) | 6.5 µg/mL (≈ 15.5 µM) | 7.89 | 10.3
14 | Cc1cccc(N2C(=O)CSC2c2c(Br)cncc2Br)n1 (stereo not drawn) | 4.11 µg/mL (≈ 9.58 µM) | 26.7 µg/mL (≈ 62.2 µM) | 12 | 6.5 | 77.6% | 2.22 µg/mL (≈ 5.17 µM) | 5.55 µg/mL (≈ 12.9 µM) | 2.24 µg/mL (≈ 5.22 µM) | 4.8 | 11.9
15 | Cc1cc(N2C(=O)CSC2c2c(Cl)cncc2Cl)nc(C)c1Br (stereo not drawn) | 4.8 µg/mL (≈ 11.1 µM) | 15.6 µg/mL (≈ 36 µM) | 10.4 | 3.2 | 57.4% | 1.5 µg/mL (≈ 3.46 µM) |  |  |  | 
16 | Cc1ccnc2c1NC(=O)c1cccnc1N2C1CC1 [NEVIRAPINE] | 0.05 µg/mL (≈ 0.188 µM) | 76.1 µg/mL (≈ 286 µM) | 1520 | 1520 |  | 0.05 µg/mL (≈ 0.188 µM) | 0.05 µg/mL (≈ 0.188 µM) | 0.05 µg/mL (≈ 0.188 µM) | 1520 | 1520
17 | CC(C)(C)c1cc(N2C(=O)CSC2c2c(Cl)cccc2Cl)no1 (stereo not drawn) | 2.4 µg/mL (≈ 6.46 µM) | 48.5 µg/mL (≈ 131 µM) | 32.6 | 20 | 50.4% | 1.49 µg/mL (≈ 4.01 µM) | 1.76 µg/mL (≈ 4.74 µM) | 1.8 µg/mL (≈ 4.85 µM) | 27.5 | 26.9
18 | Cc1cc(N2C(=O)CSC2c2c(Cl)cccc2Cl)no1 (stereo not drawn) | 0.65 µg/mL (≈ 1.97 µM) | 40.5 µg/mL (≈ 123 µM) | 116 | 62.3 | 75.4% | 0.35 µg/mL (≈ 1.06 µM) | 0.5 µg/mL (≈ 1.52 µM) | 0.35 µg/mL (≈ 1.06 µM) | 81 | 116
